# These entries were drawn from the full list.
# Apaf-1 act: activators of human Apaf-1 apoptosome; AID 489031; Apaf-1 apoptosome caspase-3 activation, DEVD-Rh110 fluorescence; stronger effect = lower value; activity change, negative = activation, % at 20 µM; 330,000 compounds, 0.31% hits; O14727;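 active = activity change at or below -40% at 20 µM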
# Target sequence (O14727 whole entry, looked up): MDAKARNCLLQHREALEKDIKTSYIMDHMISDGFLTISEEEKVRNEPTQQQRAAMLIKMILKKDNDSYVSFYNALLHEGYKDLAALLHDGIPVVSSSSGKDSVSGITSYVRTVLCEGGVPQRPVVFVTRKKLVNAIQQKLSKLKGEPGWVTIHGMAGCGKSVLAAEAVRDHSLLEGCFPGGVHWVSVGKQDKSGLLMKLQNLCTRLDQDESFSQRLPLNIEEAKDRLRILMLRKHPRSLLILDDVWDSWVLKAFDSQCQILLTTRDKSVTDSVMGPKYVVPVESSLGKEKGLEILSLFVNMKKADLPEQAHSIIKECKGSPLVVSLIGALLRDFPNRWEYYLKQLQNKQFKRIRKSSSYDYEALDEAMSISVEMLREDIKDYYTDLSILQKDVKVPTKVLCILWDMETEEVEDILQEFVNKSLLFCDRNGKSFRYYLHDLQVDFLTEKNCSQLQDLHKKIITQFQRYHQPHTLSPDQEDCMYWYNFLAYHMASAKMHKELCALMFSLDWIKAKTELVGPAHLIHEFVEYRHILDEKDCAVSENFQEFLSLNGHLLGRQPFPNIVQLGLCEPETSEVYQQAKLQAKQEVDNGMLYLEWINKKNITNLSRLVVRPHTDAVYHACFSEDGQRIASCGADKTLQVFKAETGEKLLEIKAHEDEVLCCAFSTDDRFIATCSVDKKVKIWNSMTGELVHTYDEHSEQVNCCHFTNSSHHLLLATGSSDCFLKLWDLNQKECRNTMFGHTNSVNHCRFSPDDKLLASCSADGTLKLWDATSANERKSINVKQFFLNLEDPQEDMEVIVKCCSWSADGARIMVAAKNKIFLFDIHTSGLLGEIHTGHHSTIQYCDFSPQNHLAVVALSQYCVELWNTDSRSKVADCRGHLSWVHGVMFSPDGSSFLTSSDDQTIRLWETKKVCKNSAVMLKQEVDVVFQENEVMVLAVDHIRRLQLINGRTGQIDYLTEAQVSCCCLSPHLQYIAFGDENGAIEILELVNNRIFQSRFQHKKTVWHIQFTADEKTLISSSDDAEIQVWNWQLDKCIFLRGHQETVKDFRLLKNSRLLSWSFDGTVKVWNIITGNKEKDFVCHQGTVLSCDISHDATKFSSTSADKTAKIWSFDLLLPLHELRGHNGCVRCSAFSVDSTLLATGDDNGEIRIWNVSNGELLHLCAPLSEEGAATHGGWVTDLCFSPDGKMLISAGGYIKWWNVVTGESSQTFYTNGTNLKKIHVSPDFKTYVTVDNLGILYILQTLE
#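 system = biochemical Apaf-1 apoptosome reconstitution | buffer or medium = 20 mM HEPES pH 7.5 with CHAPS, BSA | also added = dATP and cytochrome c as apoptosome triggers, (Z-DEVD)2-Rh110 substrate | incubation = 30 min compound preincubation and 50 min reaction, both room temperature | measured by = fluorescence, 540 nm emission, 480 nm excitation | read-out basis = Caspase-3 cleavage activity downstream of Apaf-1 activation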
# A number is an active result; 0 = inactive.
SMILES,Apaf-1 act
CCOC(=O)c1c(NC(=O)c2ccc(C)cc2)sc2c1CC(C)(C)NC2(C)C,0
Cc1ccc(S(=O)(=O)NC(=O)Nc2ccc(N(C)C)cc2)cc1,0
CN(C)CCCN1c2ccccc2Sc2ccc(C(F)(F)F)cc21,0
Cc1cc(N2CCN(C)CC2)ccc1NC(=O)c1ccc(-c2ccc(Cl)cc2)o1,0
CCOc1ccc(/C=C2\SC(=S)N(CCCC(=O)NCCCN3CCOCC3)C2=O)cc1,0
Cc1ccc(C(=O)NC(C)c2nc3ccccc3n2CC(=O)Nc2c(C)cc(C)cc2C)cc1 (stereo not given),-100
Cc1ccc(C(=O)N/N=C/c2ccc(-c3ccccc3[N+](=O)[O-])o2)cn1,0
C#CCOCCOCCOCCNc1nc(N2CCN(C(=O)CCCCCCCCCCNC(=O)[C@H](CO)n3cc(CCCCCN)nn3)CC2)nc(N2CCN(C(=O)CCCCCCCCCCNC(=O)[C@H](CCCN=C(N)N)n3cc(C[C@@H](C)CC)nn3)CC2)n1,0
CCC(CO)Oc1cc(NCc2ccc(C)cc2)c2ncn(C(C)C)c2c1 (stereo not given),0
COc1ccc2noc3c2c1C(=O)c1ccccc1-3,0
CC(=O)Nc1ccc(S(=O)(=O)NCc2ccc3c(c2)cc(C)n3C)cc1,0
CC1=NN(c2ccc(F)cc2)C(=O)C1C(c1cccc(O)c1)c1c(C)[nH]n(-c2ccc(F)cc2)c1=O (stereo not given),0
CCn1cc(CN2CCC(n3nccc3NC(=O)c3cccc(F)c3)CC2)cn1,-302
O=C1NC(=O)[C@@H]2C3c4ccccc4C=CN3[C@H](C(=O)c3cccs3)[C@H]12 (stereo not given in full),0
COc1ccc2c(-c3ccc(OCCN4CCCCC4)cc3)c(-c3ccccc3OC)sc2c1,0
CCN1CCN(c2ccc(S(=O)(=O)N3CCCCC3)cc2NC(=O)/C=C/c2ccc(OC(F)F)cc2)CC1,0
CCCN(CC(=O)Nc1ccccc1C)C(=O)c1sc2ccccc2c1Cl,0
COc1cccc2c1C(=O)c1ccc3ccccc3c1C2=O,0
CCOC(=O)c1c(NC(=O)c2cccs2)sc(C)c1CC,0
COc1ccccc1-n1c(N)c(C(=O)NCC2CCCO2)c2nc3ccccc3nc21 (stereo not given),0
Cc1ccc(OCC(=O)N(Cc2nnc(-c3ccccc3Cl)o2)C2CC2)cc1C,0
COc1cccc2sc(N(CCN(C)C)C(=O)c3ccc4c(c3)CCCC4)nc12,0
Cc1c(CCOC(=O)C2C3CC4CC(C3)CC2C4)sc[n+]1CC(=O)c1ccc(Br)cc1 (stereo not given),0
COc1cc(OC)c2c(-c3ccccc3)cc(=O)oc2c1C(CCN1CCCC1)c1ccc2c(c1)OCO2 (stereo not given),0
O=C(Cc1ccc(Br)cc1)Nc1ccccc1N1CCCC1,-66
SMILES,Apaf-1 act
COC(=O)C1=C(C)N(Cc2ccccc2)C(=NCCc2cccnc2)N[C@H]1c1ccc(Br)cc1,0
O=C(/C=C/c1ccc(-c2ccccc2[N+](=O)[O-])o1)c1ccc(Br)cc1,0
C=C(C)C(=O)Nc1cccc(C2=NOC3(C2)C[C@H](C(N)=O)N(C(=O)CC#N)C3)c1 (stereo not given in full),-166
COc1ccc(C(c2c(C)[nH]n(-c3ccccc3)c2=O)c2c(C)[nH]n(-c3ccccc3)c2=O)cc1OC,0
COc1cc2nc(N3CCNCC3)nc(N)c2cc1OC,0
Clc1ccc(SCCOCCN2CCOCC2)cc1,-53
CS(=O)(=O)N(CC(=O)Nc1ccccc1C(=O)N1CCCC1)c1cccc([N+](=O)[O-])c1,-71
O=c1cc(N/N=C/c2ccccc2)[nH]c(=O)[nH]1,0
C#CCOCCOCCOCCNc1nc(N2CCN(C(=O)CCCCCCCCCCNC(=O)Cn3cc(CCCCCN)nn3)CC2)nc(N2CCN(C(=O)CCCCCCCCCCNC(=O)[C@@H]([C@H](C)O)n3cc(C)nn3)CC2)n1,0
Cc1ccc(N/N=C2\CC(=O)c3ccccc32)cc1Cl,0
CCOc1ccc(NC(=O)CN(C)C(=O)c2ccccc2OCc2c(C)noc2C)cc1OCC,0
Nc1ccc(O)c2ccccc12,0
Cc1ccc(NC2=CC(=O)C(=O)c3ccccc32)c(C)c1,0
Cc1ccc(S(=O)(=O)N2CCN(C(=O)CCOc3cc(C)ccc3C)CC2)cc1,0
O=C1C(C2=C(O)c3ccccc3C2=O)=Nc2ccccc21,0
COc1ccc(OC)c2c1cc(C(=O)N[C@H](C(=O)N1CCC[C@H]1C(=O)O)C(C)C)n2C,0
Cc1[nH]n(-c2ccccc2)c(=S)c1C=NCCCN=Cc1c(C)[nH]n(-c2ccccc2)c1=S,0
CC(=O)c1cccc(N(CC(=O)Nc2ccccc2C(=O)N2CCCC2)S(C)(=O)=O)c1,-323
c1ccc2c(NCCCN3CCOCC3)c3ccccc3nc2c1,-63
Cc1ccc(S(=O)(=O)N2CCN(C(=O)COC(=O)c3ccc([N+](=O)[O-])o3)CC2)c(C)c1,0
O=C1c2ccccc2C(=O)c2c1oc(C(F)(F)F)c2C(=O)c1ccccc1,0
COc1ccc2cc1Oc1ccc(cc1)C[C@H]1c3c(cc(OC)c4c3Oc3c(ccc5c3[C@H](C2)N(C)CC5)O4)CCN1C,0
O=S(=O)(Nc1ccc(O)c2ccccc12)c1cccs1,0
O=C(CCNC(=O)c1ccc(Cl)cc1)NCCCN1CCOCC1,0
Cc1cccc(NC(=O)CC2Nc3cccc4cccc(c34)NC2=O)c1 (stereo not given),0
SMILES,Apaf-1 act
Cc1[nH]n(-c2ccccc2)c(=O)c1C(c1cccc([N+](=O)[O-])c1)c1c(C)[nH]n(-c2ccccc2)c1=O,0
O=C1C(Cl)=C(N2CCCCC2)C(=O)C(Cl)=C1c1cnc(N2CCCCC2)s1,0
COc1ccc(N/C=C2\CCc3ccccc3C2=O)cc1,0
CC(=O)CCc1ccc(OCC(O)CNC2CCCc3ccccc32)cc1 (stereo not given),0
OCc1cc(C(O)CNCCCCCCOCCCCc2ccccc2)ccc1O (stereo not given),0
C=C(C)C(=O)Nc1cccc(C2=NOC3(C2)C[C@H](C(N)=O)N(C(=O)CC)C3)c1 (stereo not given in full),-271
CCOC(=O)C1CCN(C(=O)Nc2ccc3nc(-c4ccco4)c(-c4ccco4)nc3c2)CC1,0
CCCCC(=O)NC(c1ccc(C(C)C)cc1)c1ccc2cccnc2c1O (stereo not given),-463
Cc1cc(N2CCCC2)ccc1NC(=O)COc1ccccc1,0
CCN(CC)CCOC(=O)c1ccc(N/C=C(/C#N)c2nc(-c3cc4ccccc4oc3=O)cs2)cc1,0
C/C(CCN1CCc2nc(-c3ccccc3)c(-c3ccccc3)cc2C1)=N\OC[C@@H](C)[C@H](OCc1ccccc1)C(C)C,0
O=C(CCS(=O)(=O)c1ccc(Br)cc1)Nc1cc(F)ccc1F,-129
CC(C)N1CCc2c(sc(NC(=O)c3ccc(S(=O)(=O)N4CCc5ccccc54)cc3)c2C(N)=O)C1,0
O=C(CCS(=O)(=O)c1ccc(Br)cc1)NCc1ccc(F)cc1,-99

# Bioassay records from PubChem BioAssay.
